# From ChEMBL document CHEMBL1144619, “The synthesis and biological evaluation of novel series of nitrile-containing fluoroquinolones as antibacterial agents” (Bioorg Med Chem Lett, 2007)
# How the values were obtained:
# [1] = test system: Streptococcus pneumoniae; experiment: Antibacterial activity against fluoroquinolone resistance Streptococcus pneumoniae SP3765; assay type: functional
# [2] = test system: Haemophilus influenzae; experiment: Antibacterial activity against Haemophilus influenzae HI3542; assay type: functional; details: HI-3542
# [3] = target: Voltage-gated inwardly rectifying potassium channel KCNH2 (Homo sapiens, UniProt Q12809); experiment: Displacement of [3H]dofetilide from human ERG by fliter binding assay
# Sequence of Voltage-gated inwardly rectifying potassium channel KCNH2 (Q12809 whole entry): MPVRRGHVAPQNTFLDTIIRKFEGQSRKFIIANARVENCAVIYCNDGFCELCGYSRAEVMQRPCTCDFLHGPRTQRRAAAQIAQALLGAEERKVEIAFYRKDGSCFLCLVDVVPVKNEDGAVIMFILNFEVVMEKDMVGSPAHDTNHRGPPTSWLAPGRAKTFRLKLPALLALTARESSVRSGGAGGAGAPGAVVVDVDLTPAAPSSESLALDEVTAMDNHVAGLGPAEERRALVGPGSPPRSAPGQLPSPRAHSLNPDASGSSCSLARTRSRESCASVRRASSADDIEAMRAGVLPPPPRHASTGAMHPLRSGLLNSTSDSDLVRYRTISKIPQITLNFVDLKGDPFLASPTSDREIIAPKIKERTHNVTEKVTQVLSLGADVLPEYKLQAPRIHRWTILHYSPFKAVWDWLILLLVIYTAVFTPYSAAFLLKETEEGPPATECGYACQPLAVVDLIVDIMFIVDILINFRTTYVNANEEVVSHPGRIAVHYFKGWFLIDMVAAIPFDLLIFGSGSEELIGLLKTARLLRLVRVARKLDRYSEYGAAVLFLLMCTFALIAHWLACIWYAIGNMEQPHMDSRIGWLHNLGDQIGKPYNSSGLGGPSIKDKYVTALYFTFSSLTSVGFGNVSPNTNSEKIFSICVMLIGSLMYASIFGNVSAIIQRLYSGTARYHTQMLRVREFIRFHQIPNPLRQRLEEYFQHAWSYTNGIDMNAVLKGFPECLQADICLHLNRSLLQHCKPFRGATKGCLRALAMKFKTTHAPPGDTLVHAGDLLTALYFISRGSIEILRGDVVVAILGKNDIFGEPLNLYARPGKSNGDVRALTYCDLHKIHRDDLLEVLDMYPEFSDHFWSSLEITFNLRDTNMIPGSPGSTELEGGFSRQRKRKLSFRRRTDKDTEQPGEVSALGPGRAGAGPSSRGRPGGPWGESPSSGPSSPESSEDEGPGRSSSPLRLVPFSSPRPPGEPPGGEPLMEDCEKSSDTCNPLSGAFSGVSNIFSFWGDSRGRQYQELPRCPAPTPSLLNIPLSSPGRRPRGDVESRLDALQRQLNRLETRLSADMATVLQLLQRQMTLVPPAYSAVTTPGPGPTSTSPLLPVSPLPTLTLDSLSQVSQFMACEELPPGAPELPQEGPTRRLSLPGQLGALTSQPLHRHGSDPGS
# [4] = test system: Moraxella catarrhalis; experiment: Antibacterial activity against Moraxella catarrhalis BC-3531; assay type: functional
# [5] = test system: Staphylococcus aureus; experiment: Antibacterial activity against Staphylococcus aureus UC76; assay type: functional
# [6] = test system: Staphylococcus aureus; experiment: Antibacterial activity against Staphylococcus aureus SA2552; assay type: functional
# [7] = test system: Streptococcus pneumoniae; experiment: Antibacterial activity against Streptococcus pneumoniae SV1; assay type: functional
# [8] = target: hERG (KCNH2) (Homo sapiens, UniProt Q12809); experiment: Displacement of [3H]dofetilide from human ERG at 300 uM; details: probe [3H]dofetilide
# Sequence of hERG (KCNH2) (Q12809 whole entry): as above
# Summary of the method: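 Radioligand filter-binding assay measuring displacement of [3H]-dofetilide from the hERG channel, run as in a patent protocol.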
# [9] = test system: Rattus norvegicus; experiment: AUC in rat at 1 mg/kg, iv; assay type: ADME, organism-based, Plasma; set-up: dose 1 mg/kg, route intravenous; details: in vivo
# [10] = Clearance in rat at 1 mg/kg, iv; assay type: ADME, organism-based; set-up: dose 1 mg/kg, route intravenous; details: in vivo
# [11] = Volume of distribution in rat at 1 mg/kg, iv; assay type: ADME, organism-based; set-up: dose 1 mg/kg, route intravenous; details: in vivo, read-out: Vdss
# [12] = Half life in rat at 1 mg/kg, iv; assay type: ADME, organism-based; set-up: dose 1 mg/kg, route intravenous; details: in vivo
# [13] = Cmax in rat at 5 mg/kg, po; assay type: ADME, organism-based; set-up: dose 5 mg/kg, route oral; details: in vivo
# [14] = Bioavailability in rat at 5 mg/kg, po; assay type: ADME, organism-based; details: in vivo
SMILES,MIC [1] [µg/mL],MIC [2] [µg/mL],Ki [3] [µM],MIC [4] [µg/mL],MIC [5] [µg/mL],MIC [6] [µg/mL],MIC [7] [µg/mL],inhibition at 300 µM [8] [%],AUC [9] [ug/hr.ml],clearance [10] [mL/min/kg],Vd [11] [L/kg],half-life [12] [h],Cmax [13] [ng/mL],bioavailability [14] [%]
CC1COc2c(N3CC[C@@H]([C@H](C)N)C3)c(F)cc3c(=O)c(C(=O)O)cn1c23 (stereo partly drawn),0.25,0.008,> 100,0.06,0.015,0.125,0.03,35,–,–,–,–,–,–
COc1c(N2CC[C@@H]([C@H](C)NCCC#N)C2)c(F)cc2c(=O)c(C(=O)O)cn(C3CC3)c12,0.125,0.06,> 150,0.06,0.004,0.008,0.015,2,3.5,24,2.5,2.7,1200,70
Cc1c(N2CC[C@@H]([C@H](C)NCCC#N)C2)c(F)cc2c(=O)c(C(=O)O)cn(C3CC3)c12,0.06,0.03,72,0.015,0.002,0.008,0.008,–,–,–,–,–,–,–
COc1c(N2CC[C@@H]([C@@H](N)CC#N)C2)c(F)cc2c(=O)c(C(=O)O)cn(C3CC3)c12,0.125,0.008,> 150,0.03,0.001,0.002,0.008,29,–,–,–,–,–,–
COc1c(N2CC[C@@H]([C@H](C)NCCC#N)C2)ccc2c(=O)c(C(=O)O)cn(C3CC3)c12,2,0.5,–,1,0.03,0.125,0.25,–,–,–,–,–,–,–
COc1c(N2CC[C@@H]([C@H](C)N)C2)c(F)cc2c(=O)c(C(=O)O)cn(C3CC3)c12,0.03,0.004,–,0.015,0.002,0.008,0.004,–,–,–,–,–,–,–
Cc1c(N2CC(C)(CN)C2)c(F)cc2c(=O)c(C(=O)O)cn(C3CC3)c12,2,0.015,–,0.06,0.06,0.06,0.06,–,2.5,33,2.5,1.3,300,18
CN[C@@H](C)[C@@H]1CCN(c2c(F)cc3c(=O)c(C(=O)O)cn(C4CC4)c3c2OC)C1 [PREMAFLOXACIN],0.125,0.015,> 150,0.06,0.015,0.06,0.008,40,–,–,–,–,–,–
COc1c(N2CC[C@@H](CNCCC#N)C2)ccc2c(=O)c(C(=O)O)cn(C3CC3)c12,2,0.25,–,1,0.03,0.25,0.125,–,–,–,–,–,–,–
CCC1(CNCCC#N)CN(c2c(F)cc3c(=O)c(C(=O)O)cn(C4CC4)c3c2C)C1,2,0.06,> 150,0.25,0.03,0.03,0.125,25,6.5,13,1,1.4,2600,92
COc1c(N2CC[C@@H]([C@@H](N)CC#N)C2)ccc2c(=O)c(C(=O)O)cn(C3CC3)c12,0.5,0.06,> 150,0.125,0.008,0.06,0.03,30,5.2,16,0.5,1.8,1400,22
COc1c(N2CC[C@@H](CNCCC#N)C2)c(F)cc2c(=O)c(C(=O)O)cn(C3CC3)c12,2,0.125,106,0.5,0.03,0.06,0.125,–,–,–,–,–,–,–
COc1c(N2CC[C@@H](CN)C2)c(F)cc2c(=O)c(C(=O)O)cn(C3CC3)c12,1,0.015,24,0.125,0.015,0.06,0.06,–,–,–,–,–,–,–
CCC1(CN)CN(c2c(F)cc3c(=O)c(C(=O)O)cn(C4CC4)c3c2C)C1,1,0.015,45,0.125,0.015,0.03,0.06,–,–,–,–,–,–,–
CN[C@@H](CC#N)[C@@H]1CCN(c2c(F)cc3c(=O)c(C(=O)O)cn4c3c2OCC4C)C1 (stereo partly drawn),2,0.03,> 150,0.25,0.06,0.125,0.125,19,–,–,–,–,–,–
CC1COc2c(N3CC[C@@H]([C@@H](N)CC#N)C3)c(F)cc3c(=O)c(C(=O)O)cn1c23 (stereo partly drawn),0.125,0.008,> 150,0.125,0.008,0.06,0.015,22,–,–,–,–,–,–
COc1c(N2CC[C@@H](CN)C2)ccc2c(=O)c(C(=O)O)cn(C3CC3)c12,4,0.06,64,0.5,0.03,0.25,0.125,–,–,–,–,–,–,–
CN[C@@H](CC#N)[C@@H]1CCN(c2c(F)cc3c(=O)c(C(=O)O)cn(C4CC4)c3c2OC)C1,0.5,0.03,> 150,0.06,0.008,0.06,0.06,9,4.4,19,1.8,2.4,1400,53
O=C(O)c1cn(C2CC2)c2cc(N3CCNCC3)c(F)cc2c1=O [CIPROFLOXACIN],16,0.008,–,0.03,–,1,–,–,–,–,–,–,–,–
COc1c(N2CC[C@@H]([C@H](C)N)C2)ccc2c(=O)c(C(=O)O)cn(C3CC3)c12,0.125,0.125,–,0.06,0.008,0.03,0.015,–,–,–,–,–,–,–
Cc1c(N2CC(C)(CNCCC#N)C2)c(F)cc2c(=O)c(C(=O)O)cn(C3CC3)c12,2,0.06,> 150,0.125,0.03,0.03,0.125,18,–,–,–,–,–,–
CC1COc2c(N3CC[C@@H]([C@H](C)NCCC#N)C3)c(F)cc3c(=O)c(C(=O)O)cn1c23 (stereo partly drawn),0.25,0.06,> 150,0.125,0.015,0.03,0.06,10,–,–,–,–,–,–
C[C@H]1COc2c(N3CCN(C)CC3)c(F)cc3c(=O)c(C(=O)O)cn1c23.C[C@H]1COc2c(N3CCN(C)CC3)c(F)cc3c(=O)c(C(=O)O)cn1c23.O [LEVOFLOXACIN],–,0.015,–,0.06,0.125,0.5,–,10,–,–,–,–,–,–
Cc1c(N2CC[C@@H]([C@H](C)N)C2)c(F)cc2c(=O)c(C(=O)O)cn(C3CC3)c12,0.03,0.004,–,0.015,0.002,0.03,0.002,–,–,–,–,–,–,–
